TRPC6 act – activates the mouse TRPC6 cation channel | Q61143 | HEK293-TRPC6 membrane potential dye fluorescence; stronger effect = higher value | B-score at 10 µM | hit rate 0.13% among 310,000;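 active means B-score of the integrated fluorescence ratio above library mean plus 3 SD, and starting fluorescence ratio within library mean plus 5 SD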;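 further: higher score means more depolarization so channel activation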
Target sequence (Q61143 whole entry, looked up): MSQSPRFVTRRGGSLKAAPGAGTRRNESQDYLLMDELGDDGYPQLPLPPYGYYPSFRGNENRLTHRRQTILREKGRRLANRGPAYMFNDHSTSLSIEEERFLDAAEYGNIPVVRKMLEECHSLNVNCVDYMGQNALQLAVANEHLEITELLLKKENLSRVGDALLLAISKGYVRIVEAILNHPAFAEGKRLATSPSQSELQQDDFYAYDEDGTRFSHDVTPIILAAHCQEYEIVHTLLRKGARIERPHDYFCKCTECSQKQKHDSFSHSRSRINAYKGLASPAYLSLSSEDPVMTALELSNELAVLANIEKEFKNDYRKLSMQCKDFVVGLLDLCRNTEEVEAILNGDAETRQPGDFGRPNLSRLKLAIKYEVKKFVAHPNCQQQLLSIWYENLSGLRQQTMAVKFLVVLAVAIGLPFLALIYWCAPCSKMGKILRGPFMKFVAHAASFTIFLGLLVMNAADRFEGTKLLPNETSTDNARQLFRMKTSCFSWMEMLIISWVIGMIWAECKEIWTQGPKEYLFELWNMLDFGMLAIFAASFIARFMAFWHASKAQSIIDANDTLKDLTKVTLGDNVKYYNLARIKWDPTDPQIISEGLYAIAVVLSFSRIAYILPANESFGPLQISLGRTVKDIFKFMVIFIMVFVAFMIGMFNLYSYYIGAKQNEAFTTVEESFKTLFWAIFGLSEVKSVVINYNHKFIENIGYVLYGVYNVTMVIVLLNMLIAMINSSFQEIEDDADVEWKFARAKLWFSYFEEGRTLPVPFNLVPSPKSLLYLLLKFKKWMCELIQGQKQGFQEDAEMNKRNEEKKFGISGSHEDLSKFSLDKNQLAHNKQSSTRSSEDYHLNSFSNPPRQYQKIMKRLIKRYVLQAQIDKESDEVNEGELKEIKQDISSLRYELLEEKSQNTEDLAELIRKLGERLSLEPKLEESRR
TRPC6 inh – mouse TRPC6 channel inhibition; Q61143; AID 2553; hit rate 1.1% among 310,000; HEK293-TRPC6, membrane potential dye, ACh-evoked depolarization; stronger effect = lower value; B-score at 10 µM;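 active means B-score under library mean minus 3 SD, initial fluorescence not abnormally high, positive integrated signal ratio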;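 further: B-score derived from integrated fluorescence ratio over the kinetic read; more negative B-score means stronger inhibition of depolarization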
TRPC4 act – opens the mouse TRPC4 cation channel. HEK293 TRPC4beta/mu-opioid, Fluo4 calcium fluorescence; stronger effect = higher value. B-score at 10 µM. hit rate 0.49% among 310,000. AID 2237;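 active means B-score above 5 SD of library B-scores, and initial fluorescence ratio not above library mean plus 5 SD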;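 further: positive B-score marks a calcium rise read as TRPC4 activation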
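Material: HEK293 stable line with TRPC4beta plus mu-opioid receptor; technique: Fluo4 calcium-sensitive dye fluorescence, kinetic, 1 Hz baseline; timing: Fluo4 dye loading 45 min at room temperature, 110 s recording; controls: assay buffer as low control, maximal DAMGO as high control; read-out: integrated baseline-normalised fluorescence ratio, converted to per-well B score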
TRPC4 PAM – TRPC4 (mouse) allosteric potentiation. Q9QUQ5. HEK293 TRPC4beta/mu-opioid, DAMGO EC20, Fluo-4 Ca2+ flux; stronger effect = higher value. B-score at 10 µM. hit rate 0.42% among 310,000. AID 2227;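 active means B-score of calcium response area above 5 SD of library B-scores, with initial fluorescence ratio within 5 SD of library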;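 further: B-score of integrated fluorescence ratio over time as area under calcium response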
TRPC4 block – blocks the mouse TRPC4 cation channel; B-score at 10 µM; hit rate 0.39% among 300,000; AID 2247; HEK293 TRPC4beta/mu-opioid, DAMGO-evoked Fluo4 calcium flux; stronger effect = lower value; Q9QUQ5;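 active means B-score over 3 SD under the library average, no early fluorescence shift, positive overall ratio signal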
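System: stable TRPC4beta/mu-opioid receptor HEK293 cells; Dosing: single-point compound dosing; Measured by: Fluo4 Ca2+ flux fluorescence; Read-out basis: per-well B score of integrated baseline-normalized Fluo4 ratio.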
TRPC4 spec 2 – second check of whether TRPC6 inhibitors also affect mouse TRPC4. HEK293 TRPC4/MOR, membrane potential dye fluorescence; channel activated by saturating DAMGO dose. AID 2776. hit rate 42% among 920. shares compounds with TRPC6 inh. inhibition, % at 10 µM;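 active means compounds whose fluorescence signal differed from control wells by over 3 SD, either direction, in both duplicate plates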
TRPC4 spec – tests whether TRPC6 inhibitors also affect mouse TRPC4; shares compounds with TRPC6 inh; HEK293 TRPC4/mu-opioid, membrane potential fluorescence; activity change, negative = inhibition, % at 10 µM; hit rate 61% among 920; AID 2777;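 active means rise or fall in signal beyond 3 SD of buffer-only wells in both replicate plates, either sign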;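 further: integrated kinetic ratio of fluorescence range over baseline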
HEK293 MPD ctr 2-1 – second check of TRPC6 inhibitor effects in parental HEK293 cells | shares compounds with TRPC6 inh | parental HEK293 membrane potential dye fluorescence; maximal acetylcholine challenge after compound addition | signal change vs control, % at 10 µM | hit rate 31% among 920 | AID 2779;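 active means membrane potential signal moving either way by over 3 SD of the maximum-effect control, in both duplicate plates, meaning non-specific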
HEK293 MPD ctr-1 – checks TRPC6 inhibitor effects in parental HEK293 cells; shares compounds with TRPC6 inh; parental HEK293 membrane potential dye fluorescence; membrane potential signal change, % at 10 µM; hit rate 60% among 920; AID 2780;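 active means membrane potential signal shifting up or down by more than 3 SD of buffer-only wells, on both duplicate plates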
HEK293 MPD ctr-2 – counter-screen for TRPC6 modulators: effect in parental HEK293 cells | shares compounds with TRPC6 inh | membrane potential dye fluorescence | membrane potential signal change, % at 10 µM | hit rate 51% among 2,400 | AID 488924;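 active means membrane potential signal moves up or down beyond 5 SD from buffer-only wells, on both duplicate plates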
HEK293 MPD ctr 2-2 – parental HEK293 nonspecific activity of TRPC6 modulators, second screen. inhibition, % at 10 µM. hit rate 14% among 2,400. shares compounds with TRPC6 inh. membrane potential dye fluorescence; after compound, maximal acetylcholine stimulation. AID 488926;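 active means membrane potential signal drops by more than 5 SD from the mean control signal, in both duplicate plates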;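 further: plate controls were acetylcholine ECmax control wells for no effect and buffer only wells for full effect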
TRPC4/MOR mod – selectivity of TRPC6 modulators against mouse TRPC4. shares compounds with TRPC6 inh. HEK293 TRPC4/mu-opioid, membrane potential fluorescence. percent change from control (negative = decrease, positive = increase), % at 10 µM. hit rate 69% among 2,400. AID 488927;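 active means membrane potential signal moved up or down beyond 5 SD of buffer control wells, in both duplicate plates, actives on both sides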;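 further: plate controls were assay buffer wells for no effect and DAMGO maximal-effect wells for full effect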
TRPC4/MOR inh 2 – second selectivity test of TRPC6 modulators against mouse TRPC4 | shares compounds with TRPC6 inh | HEK293 TRPC4/mu-opioid, membrane potential dye fluorescence; stimulated with maximal-effect DAMGO | inhibition, % at 10 µM | hit rate 55% among 2,400;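 active means drop in membrane potential signal beyond 5 SD of the control wells in both duplicate plates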;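 further: TRPC4 counter screen for TRPC6 hits run under conditions tuned for TRPC6 not TRPC4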
TRPC6 block conf – mouse TRPC6 inhibitor confirmation | shares compounds with TRPC6 inh | hit rate 43% among 3,300 | AID 488960 | inhibition, % at 10 µM | HEK293-TRPC6, membrane potential dye, ACh-evoked depolarization;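 active means fluorescence ratio falls more than 5 SD below the full-stimulation control mean, in both duplicate runs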;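 further: integrated fluorescence ratio of peak minus minimum over baseline after agonist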
TRPC6 act confirm – confirmation of mouse TRPC6 activators; shares compounds with TRPC6 inh; HEK293-TRPC6 membrane potential dye fluorescence, FDSS; activation, % at 10 µM; hit rate 11% among 2,800; AID 488961;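 active means ratio signal rise beyond 5 SD above unstimulated control wells' mean, seen in both duplicate runs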;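 further: plate controls were buffer EC0 wells for no effect and acetylcholine ECmax response for full effect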
An asterisk follows results filed as active; i = inactive; · = not tested or not shown. Hits are enriched below; roughly 2.3% of the tested compounds scored in any of these assays.

SMILES | TRPC6 act | TRPC6 inh | TRPC4 act | TRPC4 PAM | TRPC4 block | HEK293 MPD ctr-2 | HEK293 MPD ctr 2-2 | TRPC4/MOR mod | TRPC4/MOR inh 2 | TRPC6 block conf | TRPC6 act confirm | others
c1cc2c(cc1C1CCCCC1)c1c3n2CCN=C3CCC1 | i | i | i | i | i | · | · | · | · | · | ·
O=C(Nc1ccc(Cl)cc1Cl)c1ccc2c(=O)n3c(nc2c1)CCC3 | i | -5.1* | 59* | i | i | 276%* | 114%* | 34%* | i | i | ·
CN(C)S(=O)(=O)c1ccc(C(=O)Nc2nnc(-c3ccc4c(c3)CCCC4)o2)cc1 | i | -5.6* | i | i | i | i | i | i | i | i | i
CC1CN(C2=NC(=O)/C(=C/c3ccncc3)S2)CC(C)O1 (centres undefined) | i | i | i | i | i | · | · | · | · | · | ·
CCN(CC)CCN1c2ccccc2Sc2ccc3ccccc3c21 | i | -6* | i | i | i | i | i | i | i | i | i
CCc1ccc2nc(N(CCCN(C)C)C(=O)c3ccc(S(=O)(=O)N4CCCC4)cc3)sc2c1 | i | i | i | i | i | · | · | · | · | · | ·
NCCSc1c(-c2ccc(Cl)cc2)[nH]c2ccccc12 | i | -6.7* | 129* | i | i | · | · | · | · | 69%* | i | TRPC4 spec 2=23%*;TRPC4 spec=-12%*;HEK293 MPD ctr 2-1=i;HEK293 MPD ctr-1=-323%*
COC(=O)CCCCC1SCC(NC(=O)c2ccccc2)C1=O (centres undefined) | i | i | i | i | i | · | · | · | · | · | ·
CC(OC(=O)c1cccs1)C(=O)NCC1CCCO1 (centres undefined) | i | i | i | i | i | · | · | · | · | · | ·
CCCC(=O)NC(c1ccc2c(c1)OCO2)c1cc(Cl)c2cccnc2c1O (centres undefined) | i | -5.8* | i | i | i | 118%* | i | i | i | i | i
C(#Cc1ccccc1)C[N+]1(CC#Cc2cccc3ccccc23)CCOCC1 | i | -5* | i | i | i | -78%* | i | -16%* | i | i | i
Cc1ccc(NS(=O)(=O)c2ccc(C(=O)N3CCC3)cc2)cc1 | i | i | i | i | i | · | · | · | · | · | ·
COc1ccc(/C=C/C(=O)NC(=S)NNC(=O)c2c(-c3ccccc3)noc2C)cc1 | i | i | i | i | i | · | · | · | · | · | ·
C=CCn1c(=N)c(C(=O)NCCCOC)cc2c(=O)n3cccc(C)c3nc21 | i | -5.2* | i | i | i | 226%* | 83%* | 40%* | i | i | ·
CCN1CCN(c2ccc([N+](=O)[O-])c(Sc3nc4ccccc4[nH]3)c2)CC1 | i | -5.4* | i | i | i | i | i | -12%* | 61%* | 46%* | i
C[N+]1(CCCOC(=O)C2(c3ccccc3)CCCC2)CCOCC1 | i | -5.4* | i | i | i | i | i | i | i | i | i
O=C(CCN1CCCCO1)N1CCCC(Nc2ccc(F)c(F)c2)C1 (centres undefined) | i | -5.8* | i | i | i | i | i | 8.5%* | i | 46%* | ·
CCCc1c(C(=O)NNc2cc(C(F)(F)F)ccc2Cl)cnn1-c1ccccc1 | i | i | i | i | i | · | · | · | · | · | ·
CC1CCN(CCCNC(=O)c2coc3nc4ccccc4nc23)CC1 | i | -5.1* | i | i | i | i | i | -16%* | 46%* | i | i
O=C(Nc1ccc2c(c1)OCO2)N1CCN(Cc2ccco2)CC1 | i | i | i | i | i | · | · | · | · | · | ·
CC(C)(C)C1CCc2c(sc3ncn(N)c(=N)c23)C1 (centres undefined) | i | -6.5* | i | i | i | i | i | -16%* | 67%* | 46%* | i
CC(=O)OC1C([N+]2(C)CCCCC2)C[C@H]2C3CC[C@H]4C[C@H](OC(C)=O)C([N+]5(C)CCCCC5)CC4(C)[C@H]3CCC12C (some centres undefined) | i | i | i | i | i | · | · | · | · | · | ·
O=C(NCCCn1ccnc1)c1cccc(Br)c1 | i | i | i | i | i | · | · | · | · | · | ·
O=[N+]([O-])c1ccc2nc(SCc3cn4cc(Cl)ccc4n3)[nH]c2c1 | i | -5.4* | i | i | i | i | i | i | i | i | i
COc1ccc(/C=N/Nc2ccccn2)cc1OC | i | -5.8* | i | i | i | -121%* | i | -22%* | 36%* | i | i
CCN(CC)C(CNS(=O)(=O)c1ccc(Cl)cc1)c1ccccc1 (centres undefined) | i | i | i | i | i | · | · | · | · | · | ·
Cc1sc(NC(=S)NC(=O)C(C)(C)C)c(C(N)=O)c1C | i | i | i | i | i | · | · | · | · | · | ·
CC(C)c1ccc2c(c1)CCC1C(C)(CN)CCCC21C (centres undefined) | i | -6.4* | i | i | i | -82%* | i | -12%* | 81%* | 58%* | i
CSCc1cc(N2CCOCC2)nc(SCc2ccc(Cl)c(Cl)c2)n1 | i | i | i | i | i | · | · | · | · | · | ·
Cc1cc(NC2CCCCC2)n2c(n1)nc1ccccc12 | i | -5.5* | i | i | i | i | i | i | i | i | i

Screening data deposited in PubChem BioAssay by Johns Hopkins Ion Channel Center.
